According to ChEMBL document CHEMBL4138139, “Discovery of VU6005649, a CNS Penetrant mGlu7/8 Receptor PAM Derived from a Series of Pyrazolo[1,5-a]pyrimidines” (ACS Med Chem Lett, 2017):

What was measured:
[1] = molecular target: Androgen receptor (Homo sapiens) (UniProt P10275); assay: Displacement of [3H] methyltrienolone from androgen receptor in human LNCAP cells at 10 uM after 20 hrs by scintillation counting method relative to control; type: cell-based
Substance-P receptor = Substance-P receptor (Homo sapiens, UniProt P25103); assay: Displacement of [3H] substance P from recombinant human NK1 receptor expressed in CHO cells after 90 mins by scintillation counting method; type: cell-based
Rattus norvegicus [2] = species: Rattus norvegicus; assay: Displacement of [3H]-flunitrazepam from Wistar rat brain central GABA-A receptor at 10 uM measured after 60 mins by scintillation counting method relative to control
Method in brief: (§1)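 Single-concentration screen at 10 μM within a commercial lead-profiling panel of 68 GPCRs, ion channels and transporters. Activity read as percent inhibition of specific radioligand binding to each target.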

Rattus norvegicus [3] = species: Rattus norvegicus; assay: Displacement of [3H]batrachotoxinin from sodium channel site 2 in Wistar rat brain membranes at 10 uM after 60 mins by scintillation counting method relative to control; type: cell membranes; details: Membrane; method in brief: as §1
[4] = molecular target: Glutamate NMDA receptor (Rattus norvegicus) (UniProt P35439+Q00959+Q00960+Q00961+Q62645+Q8VHN2+Q9R1M7); assay: Displacement of [3H] CGP-39653 from NMDA in Wistar rat cerebral cortical membranes at 10 uM measured after 20 mins by scintillation counting method relative to control
Method in brief: (§2)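 Single-concentration screen at 10 μM in an outsourced profiling panel of 68 GPCRs, ion channels and transporters. Activity read out as percent inhibition of specific radioligand binding.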

[5] = molecular target: Cannabinoid receptor 1 (Homo sapiens) (UniProt P21554); assay: Displacement of [3H] SR141716A from recombinant human CB1 receptor expressed in rat Chem1 cell membranes at 10 uM measured after 90 mins by scintillation counting method relative to control; method in brief: as §2
[6] = molecular target: Metabotropic glutamate receptor 5 (Rattus norvegicus, UniProt P31424); assay: Positive allosteric modulation of rat mGlu5 receptor expressed in HEK cells assessed as increase in glutamate-induced calcium flux incubated for 142 secs followed by glutamate addition measured after 120 secs by Fluo4-AM dye based fluorescence assay; type: functional, cell-based
[7] = molecular target: Acetylcholine receptor subunit alpha (Homo sapiens) (UniProt P02708); assay: Displacement of [125I] alpha-Bungarotoxin from alpha1 nAChR in human rhabdomyosarcoma cell membranes at 10 uM after 120 mins by scintillation counting method relative to control; method in brief: as §2
[8] = molecular target: 5-hydroxytryptamine receptor 1A (Homo sapiens) (UniProt P08908); assay: Displacement of [3H] 8-OH-DPAT from full length human recombinant 5-HT1A receptor expressed in CHOK1 cell membranes at 10 uM after 60 mins by scintillation counting method relative to control; method in brief: as §2
[9] = Brain to plasma partition coefficient, Kp of the compound in C57BL/6 mouse at 10 mg/kg, ip measured after 360 mins by LC-MS/MS analysis; type: ADME, organism-based; details: brain and plasma
Method in brief: (§3)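 Mice given 10 mg/kg IP; time course out to 6 h with nonserial sampling of plasma and brain at each time point; Kp from brain/plasma levels.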

Rattus norvegicus [10] = species: Rattus norvegicus; assay: Displacement of [3H] muscimol from Wistar rat central GABAA at 10 uM measured after 10 mins by scintillation counting method relative to control; method in brief: as §2
[11] = molecular target: Adenosine receptor A2a (Homo sapiens) (UniProt P29274); assay: Displacement of [3H] CGS-21680 from full length human recombinant A2a receptor expressed in HEK293 cell membranes at 10 uM after 90 mins by scintillation counting method relative to control; method in brief: as §2
[12] = molecular target: D(1A) dopamine receptor (Homo sapiens) (UniProt P21728); assay: Displacement of [3H] SCH-23390 from recombinant human D1 receptor expressed in CHO cell membranes at 10 uM after 120 mins by scintillation counting method relative to control; method in brief: as §2
Rattus norvegicus [13] = species: Rattus norvegicus; assay: Inhibition of rat N-type calcium channel at 10 uM relative to control; method in brief: as §1
[14] = molecular target: Metabotropic glutamate receptor 3 (Rattus norvegicus, UniProt P31422); assay: Negative allosteric modulation of rat mGlu3 receptor expressed in HEK cells harboring GIRK channel assessed as decrease in glutamate-induced thallium flux incubated for 142 secs followed by glutamate addition measured after 120 secs by Fluo4-AM dye based fluorescence assay; type: functional, cell-based
[15] = molecular target: Beta-1 adrenergic receptor (Homo sapiens) (UniProt P08588); assay: Displacement of [125I] cyanopindolol from full length human recombinant beta1 receptor expressed in CHOK1 cell membranes at 10 uM after 120 mins by scintillation counting method relative to control; method in brief: as §2
[16] = molecular target: Adenosine receptor A1 (Homo sapiens) (UniProt P30542); assay: Displacement of [3H] DPCPX from full length human recombinant A1 receptor expressed in CHOK1 cell membranes at 10 uM after 90 mins by scintillation counting method relative to control; method in brief: as §2
[17] = molecular target: Metabotropic glutamate receptor 6 (Homo sapiens, UniProt O15303); assay: Negative allosteric modulation of human mGlu6 receptor expressed in HEK cells harboring GIRK channel assessed as decrease in glutamate-induced thallium flux incubated for 142 secs followed by glutamate addition measured after 120 secs by Fluo4-AM dye based fluorescence assay; type: functional, cell-based
[18] = molecular target: B2 bradykinin receptor (Homo sapiens) (UniProt P30411); assay: Displacement of [3H] bradykinin from recombinant human bradykinin B2 receptor expressed in rat Chem1 cell membranes at 10 uM measured after 60 mins by scintillation counting method relative to control; method in brief: as §2
Cytochrome P450 2D6 = Cytochrome P450 2D6 (Homo sapiens, UniProt P10635); assay: Inhibition of CYP2D6 in human liver microsomes using dextromethorphan as substrate preincubated for 15 mins followed by NADPH addition measured after 8 mins by LC-MS/MS analysis; type: ADME
[19] = molecular target: L-type calcium channel, dihydropyridine site (Rattus norvegicus, UniProt P22002+P27732+Q02485); assay: Inhibition of rat L-type calcium channel dihydropyridine site at 10 uM relative to control; type: protein assay
Rattus norvegicus [20] = species: Rattus norvegicus; assay: Displacement of [125I] triiodothyronine from thyroid hormone receptor in Sprague-Dawley rat liver membranes at 10 uM after 18 hrs by scintillation counting method relative to control; type: cell membranes; details: Membrane; method in brief: as §2
[21] = molecular target: Platelet-activating factor receptor (Homo sapiens) (UniProt P25105); assay: Displacement of [3H] PAF from human platelet activating factor receptor at 10 uM after 180 mins by scintillation counting method relative to control; method in brief: as §2
[22] = Brain to plasma partition coefficient, Kp of the compound in C57BL/6 mouse at 10 mg/kg, ip measured after 60 mins by LC-MS/MS analysis; type: ADME, organism-based; details: brain and plasma; method in brief: as §3
Rattus norvegicus [23] = species: Rattus norvegicus; assay: Displacement of [3H] Idazoxan from imidazoline I2 receptor in Wistar rat brain membranes at 10 uM after 30 mins by scintillation counting method relative to control; type: cell membranes; details: Membrane; method in brief: as §2
[24] = molecular target: Estrogen receptor (Homo sapiens) (UniProt P03372); assay: Displacement of [3H] estradiol from full length human recombinant ERalpha receptor expressed in Sf9 insect cells at 10 uM after 120 mins by scintillation counting method relative to control
[25] = molecular target: Epidermal growth factor receptor (Homo sapiens) (UniProt P00533); assay: Displacement of [125I] EGF from EGFR in human A431 cells at 10 uM after 60 mins by scintillation counting method relative to control; type: cell-based; method in brief: as §2

Substance-P receptor, sequence (P25103 whole entry): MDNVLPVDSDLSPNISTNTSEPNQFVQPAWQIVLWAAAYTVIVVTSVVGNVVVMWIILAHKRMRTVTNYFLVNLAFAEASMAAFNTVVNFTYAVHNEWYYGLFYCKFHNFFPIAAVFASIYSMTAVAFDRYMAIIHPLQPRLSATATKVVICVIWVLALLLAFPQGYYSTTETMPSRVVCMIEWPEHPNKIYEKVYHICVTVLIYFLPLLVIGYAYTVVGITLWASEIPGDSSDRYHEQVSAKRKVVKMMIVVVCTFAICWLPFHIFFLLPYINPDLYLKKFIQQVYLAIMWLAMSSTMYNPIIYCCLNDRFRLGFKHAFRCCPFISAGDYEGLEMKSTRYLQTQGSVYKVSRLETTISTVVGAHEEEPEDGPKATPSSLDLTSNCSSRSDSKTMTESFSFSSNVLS
Metabotropic glutamate receptor 3, sequence (P31422 whole entry): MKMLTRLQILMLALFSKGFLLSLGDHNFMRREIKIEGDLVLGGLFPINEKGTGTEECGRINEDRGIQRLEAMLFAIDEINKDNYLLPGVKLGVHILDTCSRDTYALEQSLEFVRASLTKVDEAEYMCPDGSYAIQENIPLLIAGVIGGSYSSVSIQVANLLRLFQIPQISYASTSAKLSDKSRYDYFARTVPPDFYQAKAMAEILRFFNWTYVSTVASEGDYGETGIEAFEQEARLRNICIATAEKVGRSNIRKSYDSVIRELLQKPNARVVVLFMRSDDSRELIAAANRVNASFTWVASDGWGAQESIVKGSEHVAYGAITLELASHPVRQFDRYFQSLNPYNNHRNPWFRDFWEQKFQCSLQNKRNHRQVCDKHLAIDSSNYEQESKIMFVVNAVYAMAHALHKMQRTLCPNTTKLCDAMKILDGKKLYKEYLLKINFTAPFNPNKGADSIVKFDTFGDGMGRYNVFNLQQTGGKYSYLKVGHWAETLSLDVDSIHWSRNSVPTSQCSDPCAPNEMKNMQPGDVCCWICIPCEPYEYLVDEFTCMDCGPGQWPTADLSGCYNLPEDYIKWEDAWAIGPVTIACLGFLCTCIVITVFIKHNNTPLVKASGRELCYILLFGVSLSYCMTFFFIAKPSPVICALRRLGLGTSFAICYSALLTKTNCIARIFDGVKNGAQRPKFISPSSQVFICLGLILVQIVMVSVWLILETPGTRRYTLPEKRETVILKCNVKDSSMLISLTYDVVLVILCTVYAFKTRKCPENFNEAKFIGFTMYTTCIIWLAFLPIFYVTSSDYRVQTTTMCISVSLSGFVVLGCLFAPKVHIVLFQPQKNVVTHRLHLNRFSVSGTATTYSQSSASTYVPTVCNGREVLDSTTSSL
Acetylcholine receptor subunit alpha (Homo sapiens), sequence (P02708 whole entry): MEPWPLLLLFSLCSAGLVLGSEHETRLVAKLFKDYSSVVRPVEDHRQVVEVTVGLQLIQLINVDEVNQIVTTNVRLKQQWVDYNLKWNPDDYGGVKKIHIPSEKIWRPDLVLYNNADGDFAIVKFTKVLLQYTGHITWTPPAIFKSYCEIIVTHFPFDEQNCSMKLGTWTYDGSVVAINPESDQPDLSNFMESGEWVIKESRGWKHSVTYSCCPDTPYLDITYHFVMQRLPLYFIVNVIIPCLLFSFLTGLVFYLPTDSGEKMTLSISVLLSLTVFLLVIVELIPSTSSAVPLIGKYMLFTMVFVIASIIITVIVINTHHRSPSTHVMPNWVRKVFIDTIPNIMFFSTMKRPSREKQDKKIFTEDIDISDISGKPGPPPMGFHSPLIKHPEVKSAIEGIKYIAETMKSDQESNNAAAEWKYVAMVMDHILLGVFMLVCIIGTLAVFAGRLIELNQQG
Adenosine receptor A1 (Homo sapiens), sequence (P30542 whole entry): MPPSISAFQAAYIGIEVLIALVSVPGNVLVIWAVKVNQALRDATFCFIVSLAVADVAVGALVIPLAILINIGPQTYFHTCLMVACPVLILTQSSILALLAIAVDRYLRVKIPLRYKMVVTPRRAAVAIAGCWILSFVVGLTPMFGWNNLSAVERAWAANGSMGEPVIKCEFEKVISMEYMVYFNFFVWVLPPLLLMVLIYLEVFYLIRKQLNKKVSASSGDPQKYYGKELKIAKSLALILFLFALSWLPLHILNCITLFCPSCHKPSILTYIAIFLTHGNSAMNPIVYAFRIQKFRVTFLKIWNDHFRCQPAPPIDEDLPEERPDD
Estrogen receptor (Homo sapiens), sequence (P03372 whole entry): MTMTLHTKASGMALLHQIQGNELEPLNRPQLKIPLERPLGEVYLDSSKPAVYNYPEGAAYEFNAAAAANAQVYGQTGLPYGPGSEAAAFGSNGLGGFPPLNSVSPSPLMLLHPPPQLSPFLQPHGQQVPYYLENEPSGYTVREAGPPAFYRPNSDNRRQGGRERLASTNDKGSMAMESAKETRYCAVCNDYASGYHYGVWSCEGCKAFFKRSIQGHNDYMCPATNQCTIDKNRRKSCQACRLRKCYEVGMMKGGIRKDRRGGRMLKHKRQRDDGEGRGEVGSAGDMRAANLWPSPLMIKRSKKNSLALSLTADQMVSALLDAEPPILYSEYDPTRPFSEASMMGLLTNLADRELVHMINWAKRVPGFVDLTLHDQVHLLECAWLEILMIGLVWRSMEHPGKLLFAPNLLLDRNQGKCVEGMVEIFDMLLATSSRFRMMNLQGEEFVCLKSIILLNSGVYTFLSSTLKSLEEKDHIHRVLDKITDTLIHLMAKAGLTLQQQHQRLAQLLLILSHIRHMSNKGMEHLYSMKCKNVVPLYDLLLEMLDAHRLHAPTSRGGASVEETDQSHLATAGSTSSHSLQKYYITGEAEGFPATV
Metabotropic glutamate receptor 5, sequence (P31424 whole entry): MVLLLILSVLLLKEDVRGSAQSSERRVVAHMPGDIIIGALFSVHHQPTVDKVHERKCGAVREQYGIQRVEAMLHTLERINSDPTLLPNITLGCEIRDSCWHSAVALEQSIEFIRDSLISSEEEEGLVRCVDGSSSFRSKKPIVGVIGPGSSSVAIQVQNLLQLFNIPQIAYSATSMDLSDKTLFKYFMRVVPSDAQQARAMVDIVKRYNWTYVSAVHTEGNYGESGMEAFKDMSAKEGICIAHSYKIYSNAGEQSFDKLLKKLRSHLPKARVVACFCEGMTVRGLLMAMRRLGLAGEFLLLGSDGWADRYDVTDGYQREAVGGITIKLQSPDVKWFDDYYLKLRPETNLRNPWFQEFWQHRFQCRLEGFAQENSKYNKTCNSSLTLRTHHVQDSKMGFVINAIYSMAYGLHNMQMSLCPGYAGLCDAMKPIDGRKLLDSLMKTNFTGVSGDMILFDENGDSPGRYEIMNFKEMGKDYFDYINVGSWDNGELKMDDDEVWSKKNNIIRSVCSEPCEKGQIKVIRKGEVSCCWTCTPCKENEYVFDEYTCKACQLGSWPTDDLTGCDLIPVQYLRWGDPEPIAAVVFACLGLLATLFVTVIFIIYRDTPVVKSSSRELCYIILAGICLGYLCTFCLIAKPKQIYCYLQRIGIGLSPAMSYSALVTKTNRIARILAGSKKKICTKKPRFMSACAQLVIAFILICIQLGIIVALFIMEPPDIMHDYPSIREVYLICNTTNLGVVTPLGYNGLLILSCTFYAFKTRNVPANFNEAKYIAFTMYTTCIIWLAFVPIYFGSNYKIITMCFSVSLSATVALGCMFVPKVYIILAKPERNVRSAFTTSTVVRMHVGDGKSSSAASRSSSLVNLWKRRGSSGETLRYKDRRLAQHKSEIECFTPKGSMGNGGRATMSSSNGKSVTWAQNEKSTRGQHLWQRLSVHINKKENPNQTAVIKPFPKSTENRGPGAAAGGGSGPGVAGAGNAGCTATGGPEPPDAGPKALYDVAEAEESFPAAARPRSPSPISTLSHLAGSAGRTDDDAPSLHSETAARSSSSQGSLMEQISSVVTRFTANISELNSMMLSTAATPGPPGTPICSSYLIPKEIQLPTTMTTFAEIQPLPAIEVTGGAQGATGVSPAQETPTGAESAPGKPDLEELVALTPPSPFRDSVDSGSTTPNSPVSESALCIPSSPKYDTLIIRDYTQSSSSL
Adenosine receptor A2a (Homo sapiens), sequence (P29274 whole entry): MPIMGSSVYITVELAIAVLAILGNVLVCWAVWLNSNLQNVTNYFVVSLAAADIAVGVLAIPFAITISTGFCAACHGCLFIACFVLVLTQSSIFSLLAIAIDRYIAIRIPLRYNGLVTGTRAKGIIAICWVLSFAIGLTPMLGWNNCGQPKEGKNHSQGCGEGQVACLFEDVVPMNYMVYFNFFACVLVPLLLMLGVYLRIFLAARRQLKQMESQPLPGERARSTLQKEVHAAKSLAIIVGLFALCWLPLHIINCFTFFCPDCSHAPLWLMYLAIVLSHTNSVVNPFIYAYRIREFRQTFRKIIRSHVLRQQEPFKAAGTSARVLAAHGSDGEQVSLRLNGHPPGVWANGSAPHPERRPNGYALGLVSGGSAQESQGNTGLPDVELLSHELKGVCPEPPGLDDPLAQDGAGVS
5-hydroxytryptamine receptor 1A (Homo sapiens), sequence (P08908 whole entry): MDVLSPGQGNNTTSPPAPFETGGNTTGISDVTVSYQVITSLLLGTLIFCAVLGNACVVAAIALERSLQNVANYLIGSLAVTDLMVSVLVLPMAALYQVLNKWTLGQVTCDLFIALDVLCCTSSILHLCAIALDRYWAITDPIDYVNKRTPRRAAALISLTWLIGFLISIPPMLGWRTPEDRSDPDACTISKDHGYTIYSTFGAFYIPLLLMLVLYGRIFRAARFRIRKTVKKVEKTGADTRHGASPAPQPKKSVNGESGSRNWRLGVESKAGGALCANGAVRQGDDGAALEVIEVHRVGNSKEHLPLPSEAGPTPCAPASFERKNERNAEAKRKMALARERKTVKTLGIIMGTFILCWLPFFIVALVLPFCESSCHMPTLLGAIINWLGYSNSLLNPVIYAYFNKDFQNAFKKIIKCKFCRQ

COc1ccc(-c2c(C)nn3c(C(F)(F)F)cc(C)nc23)c(F)c1F
3.4 µM: IC50 (Substance-P receptor)
0.65 µM: Ki (Substance-P receptor)
< 50%: inhibition [1] | inhibition (Rattus norvegicus [2]) | inhibition (Rattus norvegicus [3]) | inhibition [4] | inhibition [5] | inhibition [7] | inhibition [8] | inhibition (Rattus norvegicus [10]) | inhibition [11] | inhibition [12] | inhibition (Rattus norvegicus [13]) | inhibition [15] | inhibition [16] | inhibition [18] | inhibition at 10 µM [19] | inhibition (Rattus norvegicus [20]) | inhibition [21] | inhibition (Rattus norvegicus [23]) | inhibition [24] | inhibition [25]
2.1: Kp at 1 h [22]
> 30 µM: IC50 (Cytochrome P450 2D6)
1.1: Kp at 6 h [9]
> 10 µM: EC50 [6] | IC50 [14] | IC50 [17]
